Assay results taken from BindingDB's records for doi:10.1021/jm9003297 (University of Bonn, 2009).

Columns and labels:
P2Y purinoceptor 12 = P2Y purinoceptor 12 (Homo sapiens, UniProt Q9H244); test: Displacement of [3H]PSB0413 from human platelet P2Y12 receptor
How it was run: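 Membranes from outdated human blood-bank platelets (4-5 days post-donation), washed, centrifuged, homogenized, stored at -80 °C. 100 µg protein incubated with 5 nM [³H]PSB-0413 in 50 mM Tris-HCl pH 7.4 for 1 h at rt, then filtered over GF/B. Nonspecific binding with 1 mM ADP. Screen at 10 µM. Ki from curves of 6-7 concentrations over 3 log units. At least three experiments in triplicate.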

[1] = Displacement of [3H]DPCPX from human adenosine A1 receptor expressed in CHO cells assessed as ratio of IC50 in presence of GTP to absence of GTP by GTP shift assay

P2Y purinoceptor 12, sequence (Q9H244 whole entry): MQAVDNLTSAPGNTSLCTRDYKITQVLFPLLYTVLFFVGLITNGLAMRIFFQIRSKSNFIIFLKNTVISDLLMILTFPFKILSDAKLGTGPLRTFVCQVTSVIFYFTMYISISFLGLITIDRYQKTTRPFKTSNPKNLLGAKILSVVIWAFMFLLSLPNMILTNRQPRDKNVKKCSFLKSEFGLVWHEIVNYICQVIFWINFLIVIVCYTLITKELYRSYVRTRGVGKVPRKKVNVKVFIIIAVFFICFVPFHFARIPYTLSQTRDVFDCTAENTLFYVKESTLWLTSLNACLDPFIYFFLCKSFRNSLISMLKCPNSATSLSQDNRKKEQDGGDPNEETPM

SMILES	Ki (P2Y purinoceptor 12) [µM]	IC50 [1] [µM]
CN(C)[C@@H]1C(=O)C(C(N)=O)C(=O)[C@@]2(O)C(=O)C3C(=O)c4c(O)cccc4[C@@](C)(O)[C@H]3C[C@@H]12 (stereo partly drawn) [Achromycin]	> 10	
Nc1c(S(=O)(=O)O)cc(Nc2ccc(Nc3ncccn3)c(S(=O)(=O)O)c2)c2c1C(=O)c1ccccc1C2=O [Disodium 1-amino-4-[4-([1,3]diazine-2-ylamino)-3-sulfophenylamino]-9,10-dioxo-9,10-dihydroanthracene-2-sulfonate]		0.76
CN(C)[C@@H]1C(=O)C(C(N)=O)C(=O)[C@@]2(O)C(=O)C3C(=O)c4c(O)ccc(Cl)c4[C@@](C)(O)[C@H]3C[C@@H]12 (stereo partly drawn)	> 10	
